Measurements published in ChEMBL document CHEMBL3580571, “Bis-arylidene oxindole-betulinic Acid conjugate: a fluorescent cancer cell detector with potent anticancer activity” (ACS Med Chem Lett, 2015).
Activity calls are given as the source filed them. No cut-off for these calls is given here.

Assays:
B16-F10 [1] = assay: Induction of apoptosis in mouse B16F10 cells assessed as necrotic cells at 2 uM after 45 hrs by annexinV-FITC/propidium iodide staining-based flow cytometric analysis (reference value: 9%); format: functional
Outline: (§1)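 Treated B16F10 cells were double-stained with annexin V and propidium iodide and analysed by flow cytometry, with untreated cells as control. Quadrants: Q1 PI-only (necrotic); Q2 double-positive (post-apoptotic); Q4 annexin-only (apoptotic); Q3 double-negative (healthy).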

[2] = Cytotoxicity against human PANC1 cells assessed as cell killing effect after 72 hrs by MTT assay; format: functional, cell-based; conditions: PANC-1, 72 h
Outline: (§2)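 Cells were treated continuously for 72 h. Cytotoxicity is reported as IC50 in μM.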

B16-F10 [3] = assay: Induction of apoptosis in mouse B16F10 cells assessed as viable cells at 2 uM after 45 hrs by annexinV-FITC/propidium iodide staining-based flow cytometric analysis (reference value: 90.1%); format: functional; conditions: B16-F10, 45 h, read-out: Activity; outline: as §1
B16-F10 [4] = assay: Induction of reactive oxygen species generation in mouse B16F10 cells at 2 uM after 36 hrs by DCFDA dye-based fluorescence microscopic analysis; format: functional, cell-based
Outline: (§3)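 Treated cells were imaged for ROS by fluorescence microscopy at 20× magnification, with untreated cells as control.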

[5] = Cytotoxicity against mouse B16F10 cells assessed as cell killing effect after 72 hrs by MTT assay; format: functional, cell-based; conditions: B16-F10, 72 h; outline: as §2
MCF7 = assay: Cytotoxicity against human MCF7 cells assessed as cell killing effect after 72 hrs by MTT assay; format: functional, cell-based; conditions: MCF7, 72 h; outline: as §2
CHO = assay: Cytotoxicity against CHO cells assessed as cell killing effect after 72 hrs by MTT assay; format: cell-based; conditions: Cricetulus griseus; outline: as §2
A549 = assay: Cytotoxicity against human A549 cells assessed as cell killing effect after 72 hrs by MTT assay; format: functional, cell-based; conditions: A549, 72 h; outline: as §2
B16-F10 [6] = assay: Induction of apoptosis in mouse B16F10 cells assessed as late apoptotic cells at 2 uM after 45 hrs by annexinV-FITC/propidium iodide staining-based flow cytometric analysis (reference value: 0.8%); format: functional; outline: as §1
MDA-MB-231 = assay: Cytotoxicity against human MDA-MB-231 cells assessed as cell killing effect after 72 hrs by MTT assay; format: functional, cell-based; conditions: MDA-MB-231, 72 h; outline: as §2
[7] = Cytotoxicity against mouse NIH/3T3 cells assessed as cell killing effect after 72 hrs by MTT assay; format: cell-based; conditions: NIH3T3, 72 h; outline: as §2
OVCAR-3 = assay: Cytotoxicity against human OVCAR3 cells assessed as cell killing effect after 72 hrs by MTT assay; format: functional, cell-based; conditions: OVCAR-3, 72 h; outline: as §2
B16-F10 [8] = assay: Induction of apoptosis in mouse B16F10 cells assessed as early apoptotic cells at 2 uM after 45 hrs by annexinV-FITC/propidium iodide staining-based flow cytometric analysis (reference value: 0.1%); format: functional; outline: as §1
[9] = Induction of reactive oxygen species generation in mouse NIH/3T3 cells at 2 uM after 36 hrs by DCFDA dye-based fluorescence microscopic analysis; format: cell-based; conditions: nih3t3, 36 h; outline: as §3
[10] = Cellular uptake in mouse NIH/3T3 cells at 2 uM after 4 hrs by fluorescence microscopic analysis; format: ADME, cell-based; conditions: nih3t3, 4 h
Outline: (§4)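 Live cells were examined by fluorescence microscopy for uptake of the intrinsically fluorescent molecules, with untreated cells as control. Uptake was also quantified as % uptake per microgram of cellular protein. Fluorescence values were normalized to the absorption values of each molecule because their absorptivities differ.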

[11] = Cellular uptake in mouse B16F10 cells at 2 uM after 4 hrs by fluorescence microscopic analysis; format: ADME, cell-based; conditions: b16-f10, 4 h; outline: as §4
[12] = Cellular uptake in human PANC1 cells at 2 uM after 4 hrs by fluorescence microscopic analysis; format: ADME, cell-based; conditions: panc-1, 4 h; outline: as §4

SMILES	Activity (B16-F10 [1]) [%]	IC50 [2] [µM]	viability at 2 µM (B16-F10 [3]) [%]	Activity (B16-F10 [4])	IC50 [5] [µM]	IC50 (MCF7) [µM]	IC50 (CHO) [µM]	IC50 (A549) [µM]	Activity (B16-F10 [6]) [%]	IC50 (MDA-MB-231) [µM]	IC50 [7] [µM]	IC50 (OVCAR-3) [µM]	Activity (B16-F10 [8]) [%]	Activity [9]	Drug uptake [10]	Drug uptake [11]	Drug uptake [12]
C=C(C)[C@@H]1CC[C@]2(C(=O)O)CC[C@]3(C)[C@H](CC[C@@H]4[C@@]5(C)CC[C@H](O)C(C)(C)[C@@H]5CC[C@]43C)[C@@H]12 [BETULINIC ACID]	0	10.2	98.8	Active	> 20	10.5	> 20	> 20	0.9	> 20	> 20	8.37	0.3	Non-toxic			
C=C(C)[C@@H]1CC[C@]2(C(=O)NCCCOc3ccc(/C(=C4\C(=O)N(Cc5ccc(OC)cc5)c5ccccc54)c4ccc(O)cc4)cc3)CC[C@]3(C)[C@H](CC[C@@H]4[C@@]5(C)CC[C@H](O)C(C)(C)[C@@H]5CC[C@]43C)[C@@H]12	5	2.63	36.6	Active	2.3	7.4	> 20	2.56	54.6	1.26	> 20	6.05	3.8	Non-toxic	Not Active	Active	Active
COc1ccc(CN2C(=O)C(=C(c3ccc(O)cc3)c3ccc(O)cc3)c3ccccc32)cc1	5.1	> 20	93		> 20	> 20	> 20		1.7	> 20	> 20	> 20	0.2	Non-toxic	Active	Active	Active
C=C(C)[C@@H]1CC[C@]2(C(=O)NCCCNC(=S)Nc3ccc4c(c3)C(=O)OC43c4ccc(O)cc4Oc4cc(O)ccc43)CC[C@]3(C)[C@H](CC[C@@H]4[C@@]5(C)CC[C@H](O)C(C)(C)[C@@H]5CC[C@]43C)[C@@H]12		9.78			20						> 20				Not Active	Active	Active
COc1ccc(CN2C(=O)/C(=C(/c3ccc(O)cc3)c3ccc(OCCCN)cc3)c3ccccc32)cc1	8.4	> 20	90.7		> 20			1.36	0.9	> 20			0	Non-toxic	Not Active	Active	Active
COc1cccc2c1C(=O)c1c(O)c3c(c(O)c1C2=O)C[C@@](O)(C(=O)CO)C[C@@H]3O[C@H]1C[C@H](N)[C@H](O)[C@H](C)O1 [DOXORUBICIN]	34.1	1.03	43.4	Active	0.663				21.4		7.21		1.1	Toxic	Active	Active	Active
